Data: ChEMBL document CHEMBL2401636, “Investigation of the noncovalent binding mode of covalent proteasome inhibitors around the transition state by combined use of cyclopropylic strain-based conformational restriction and computational modeling” (J Med Chem, 2013)
Each block holds one compound with its values, some of them ahead of it.

Tests used:
[1] = Cytotoxicity against human HS-Sultan cells after 72 hrs; type: functional, cell-based
[2] = Inhibition of chymotrypsin-like activity of human 20S proteasome using succinyl-Leu-Leu-Val-Tyr-4-methylcoumaryl-7-amide as substrate after 60 mins by fluorescence assay
KB = test: Cytotoxicity against human KB cells after 72 hrs; type: functional, cell-based
HCT-116 = test: Cytotoxicity against human HCT116 cells after 72 hrs; type: functional, cell-based; settings: HCT-116, 72 h
[3] = Half life in TEAA buffer at 7.5 mM by RP-HPLC analysis; type: physicochemical
How it was run: (§1)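 Water-soluble analogues incubated at 37 °C in 0.1 M TEAA buffer, pH 7.4, or in human AB serum. Compound remaining was followed over time by HPLC, and the half-life was derived. Buffer half-lives are given in hours and serum half-lives in minutes.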

[4] = Half life in human AB serum at 23 mM by RP-HPLC analysis; type: ADME, cell-free; how it was run: as §1
[5] = Inhibition proteasome (unknown origin); design: species or system Homo sapiens

Compound: CC[C@H](C)[C@@H]1C(=O)O[C@H]1C(=O)N[C@H]1C[C@H]1C[C@@H](CCc1ccccc1)NC(=O)[C@H](C)NC(=O)OCc1ccccc1
- IC50 [1]: 870 nM
- IC50 [2]: 5.7 nM
- IC50 (KB): 2600 nM

Compound: CC[C@H](C)[C@@H]1C(=O)O[C@H]1C(=O)N[C@H]1C[C@H]1C[C@@H](CCc1ccccc1)NC(=O)c1ccc2ccccc2c1
- IC50 [2]: 33 nM

Compound: CC[C@H](C)[C@@H]1C(=O)O[C@H]1C(=O)N[C@H]1C[C@H]1C[C@@H](CCc1ccccc1)NC(=O)[C@H](C)NC(=O)c1ccc2ccccc2c1
- IC50 [2]: 10 nM

Compound: CC[C@H](C)[C@@H]1C(=O)O[C@H]1C(=O)N[C@H]1C[C@H]1[C@@H](C)[C@@H](CCc1ccccc1)NC(=O)[C@H](C)NC(=O)c1ccc2ccccc2c1
- IC50 [2]: 42 nM

Compound: CC[C@H](C)[C@@H]1C(=O)O[C@H]1C(=O)N[C@H]1C[C@H]1[C@@H](C)[C@@H](CCc1ccccc1)NC(=O)[C@H](C)NC(=O)OCc1ccccc1
- IC50 (HCT-116): 630 nM
- IC50 [1]: 310 nM
- IC50 [2]: 47 nM
- IC50 (KB): 1700 nM

Compound: CC[C@H](C)[C@@H]1C(=O)O[C@H]1C(=O)N[C@H]1C[C@H]1[C@H](C)[C@@H](CCc1ccccc1)NC(=O)c1ccc2ccccc2c1
- IC50 [2]: 750 nM

Compound: CC[C@H](C)[C@@H]1C(=O)O[C@H]1C(=O)N[C@H]1C[C@H]1C[C@@H](CCc1ccccc1)NC(=O)[C@H](C)N (mixture of isomers)
- half-life at 7500 µM [3]: 10 h
- half-life at 23000 µM [4]: 2.3 min

Compound: CC[C@H](C)[C@@H]1C(=O)O[C@H]1C(=O)N[C@H]1C[C@H]1C[C@H](NC(=O)[C@H](C)N)C(=O)O [BELACTOSIN A]
- IC50 [5]: 304 nM
- IC50 [2]: 1440 nM

More lines, main results first:

- IC50 [2]: 140 nM
Compound: CC[C@H](C)[C@@H]1C(=O)O[C@H]1C(=O)N[C@H]1C[C@H]1[C@@H](C)[C@@H](CCc1ccccc1)NC(=O)c1ccc2ccccc2c1

- IC50 [2]: 280 nM
Compound: CC[C@H](C)[C@@H]1C(=O)O[C@H]1C(=O)N[C@H]1C[C@H]1[C@H](C)[C@@H](CCc1ccccc1)NC(=O)[C@H](C)NC(=O)OCc1ccccc1
- IC50 (HCT-116): > 10000 nM
- IC50 [1]: 1800 nM
- IC50 (KB): > 10000 nM

- IC50 [2]: 630 nM
Compound: CC[C@H](C)[C@@H]1C(=O)O[C@H]1C(=O)N[C@H]1C[C@H]1[C@H](C)[C@@H](CCc1ccccc1)NC(=O)[C@H](C)NC(=O)c1ccc2ccccc2c1

- half-life at 7500 µM [3]: 14 h
- half-life at 23000 µM [4]: 4.2 min
Compound: CC[C@H](C)[C@@H]1C(=O)O[C@H]1C(=O)N[C@H]1C[C@H]1[C@@H](C)[C@@H](CCc1ccccc1)NC(=O)[C@H](C)N

- half-life at 7500 µM [3]: 21 h
- half-life at 23000 µM [4]: 4.7 min
Compound: CC[C@H](C)[C@@H]1C(=O)O[C@H]1C(=O)N[C@H]1C[C@H]1[C@H](C)[C@@H](CCc1ccccc1)NC(=O)[C@H](C)N
